{"source": "paper PMC2705627", "about": "(Journal of immunology (Baltimore, Md. : 1950), 2008)", "key": {"[1]": {"target": "T1, mFPR1 (Mus musculus, UniProt P33766)", "T1 sequence (P33766 1-364)": "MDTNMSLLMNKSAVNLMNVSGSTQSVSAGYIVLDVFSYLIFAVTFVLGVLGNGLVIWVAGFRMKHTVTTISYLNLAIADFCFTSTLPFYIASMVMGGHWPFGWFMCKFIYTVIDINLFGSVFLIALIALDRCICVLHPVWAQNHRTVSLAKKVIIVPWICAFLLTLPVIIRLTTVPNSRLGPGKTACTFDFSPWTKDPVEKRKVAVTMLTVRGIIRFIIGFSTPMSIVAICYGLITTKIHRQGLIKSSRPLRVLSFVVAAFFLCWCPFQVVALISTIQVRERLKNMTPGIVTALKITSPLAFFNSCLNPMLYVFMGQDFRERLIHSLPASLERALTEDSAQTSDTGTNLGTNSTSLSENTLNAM", "assay": "Ca2+ mobilization in mFPR1-RBL cells", "format": "cell-based"}, "[2]": {"system": "mfpr1^-/- neutrophils", "assay": "Superoxide production, mfpr1-/- neutrophils", "format": "cell-based, mouse (mfpr1^-/-)", "in_short": "(§1)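 Bone-marrow neutrophils from age- and gender-matched mfpr1-/- and WT C57BL/6 mice (8–10 wk), 5 × 10^6 cells/ml in HBSS with 0.5% BSA. Preincubated 5 min at 37°C with isoluminol, 40 U/ml HRP and 5 μM cytochalasin B. Chemiluminescence: 5 min basal, then every minute for 15 min after agonist. SOD controls; 200 ng/ml PMA time course. Peptide responses as area under curve over first 10 min; two experiments in triplicate.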"}, "[3]": {"system": "WT neutrophils", "assay": "Superoxide production, WT neutrophils", "format": "cell-based, mouse (C57BL/6)", "in_short": "as §1"}, "[4]": {"system": "mouse neutrophils", "assay": "Ex vivo chemotaxis", "format": "cell-based", "settings": "CD1 mice, Transwell, 30 min, 37°C", "in_short": "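Bone marrow neutrophils from CD1 mice, purified on a Nycoprep/72% Percoll gradient after RBC lysis. Cells at 5 × 10^6 cells/ml in HBSS/0.5% BSA, prewarmed 20 min at 37°C. Agonist placed in BSA-precoated lower wells under 3 μm pore inserts, cells added on top. After 30 min at 37°C, cells in the bottom chamber were counted. Counts with ligand in both chambers were subtracted to remove chemokinesis.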"}, "[5]": {"system": "mouse neutrophils", "assay": "Ca2+ mobilization, mouse bone marrow neutrophils", "format": "cell-based"}, "[6]": {"system": "mFPR2", "settings": "vs mFPR1; cited from earlier work"}, "[7]": {"system": "mouse neutrophils", "settings": "cited from earlier work"}, "[8]": {"system": "mFPR2", "assay": "ERK1/2 phosphorylation in mFPR2-RBL cells", "format": "cell-based, mouse", "settings": "at the concentrations tested; data not shown", "in_short": "(§2)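 Stably transfected or mock-transfected RBL-2H3 cells cultured 24 h, serum-starved 4 h, then stimulated over various time intervals. Stopped on ice in SDS-PAGE loading buffer, sonicated and boiled. Western blot with anti-phospho-ERK1/2 (1/1000), loading checked with anti-ERK1/2 (1/1000), HRP anti-rabbit secondary (1/3000). Two independent experiments.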"}, "[9]": {"system": "mouse neutrophils", "settings": "mice; cited from earlier work"}, "[10]": {"system": "mouse neutrophils", "assay": "Degranulation", "format": "cell-based, mouse (C57BL/6)", "in_short": "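WT C57BL/6 and mfpr1-/- bone-marrow neutrophils preincubated with 10 μM cytochalasin B in HBSS, 20 mM HEPES (pH 7.4), 0.1% BSA: 15 min on ice, then 15 min at 37°C. Stimulated 10 min at 37°C, chilled and spun. Supernatant mixed 1:1 with 10 mM 4-methylumbelliferyl β-D-glucuronide (pH 4.0, 0.1% Triton X-100) 15 min at 37°C. Glycine/EDTA stop (pH 10.4); fluorescence 365/460 nm, as % of lysate total.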"}, "[11]": {"system": "mouse neutrophils", "assay": "Superoxide production, mouse bone marrow neutrophils", "format": "cell-based", "in_short": "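Isoluminol-enhanced chemiluminescence on mouse bone-marrow neutrophils at 5 × 10^6 cells/ml in HBSS with 0.5% BSA, preincubated 5 min at 37°C with isoluminol, 40 U/ml HRP and 5 μM cytochalasin B. Basal reading 5 min, then agonist at graded concentrations, read each minute for 15 min; SOD controls run in parallel. Cumulative superoxide taken as area under curve over first 5 min; two experiments in duplicate.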"}, "[12]": {"system": "human formyl peptide receptor (FPR) 1", "settings": "cited from earlier work"}, "[13]": {"system": "mock-transfected RBL cells", "assay": "ERK1/2 phosphorylation in mock-transfected RBL cells", "format": "cell-based, rat", "settings": "at the concentrations tested (10 nM, 1 μM)", "in_short": "as §2"}, "[14]": {"system": "neutrophils from cow", "settings": "cited from earlier work"}, "[15]": {"target": "T1, mFPR1", "assay": "ERK1/2 phosphorylation in mFPR1-RBL cells", "format": "cell-based", "settings": "Western blot", "in_short": "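RBL-2H3 cells stably expressing mFPR1 (G418-selected; DMEM, 20% FBS, 250 μg/ml G418), with untransfected RBL cells as control. Cultured 24 h, serum-starved 4 h, then stimulated at graded concentrations for various times. Lysed in ice-cold SDS loading buffer, sonicated, boiled. Western blot for phospho-ERK1/2, with total ERK1/2 as loading control. Two independent experiments.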"}, "[16]": {"system": "neutrophils from mfpr1-deficient mice", "settings": "ex vivo; cited from earlier work"}, "[17]": {"system": "neutrophils from pig", "settings": "cited from earlier work"}, "[18]": {"target": "T1, mFPR1", "settings": "cited from earlier work"}, "[19]": {"target": "T1, mFPR1", "settings": "cited from earlier work", "remark": "listed apart in the source"}, "[20]": {"system": "mfpr1^-/- neutrophils", "assay": "Degranulation", "format": "cell-based, mouse (mfpr1^-/-)", "settings": "KO", "in_short": "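Bone marrow neutrophils from 8-10 wk mfpr1-/- mice (C57BL/6 background) and matched WT mice. Cells preincubated with 10 μM cytochalasin B in HBSS, 20 mM HEPES pH 7.4, 0.1% BSA, 15 min on ice then 15 min at 37°C. Stimulated 10 min at 37°C, then chilled. Supernatant reacted with 4-methylumbelliferyl β-D-glucuronide (pH 4.0), 15 min at 37°C. Fluorescence read at 365/460 nm. Release expressed as % of total from Triton X-100 lysate.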"}, "[21]": {"system": "neutrophils from cat", "settings": "cited from earlier work"}, "[22]": {"system": "FPRL1", "settings": "b40: fMIVIL ref 22; b3: fMLF ref 16; cited from earlier work"}, "[23]": {"system": "neutrophils from dog", "settings": "cited from earlier work"}, "[24]": {"system": "human neutrophils", "settings": "cited from earlier work"}}, "note": "pEC50: −log10 of the molar value. Entries after “also recorded” stand apart in the source; their conditions may differ. Residues, ends and D or L forms follow the SMILES beside them. *: point of attachment. For = O=C*", "data": [{"compound": "CC[C@H](C)[C@H](NC(=O)[C@H](CCSC)NC=O)C(=O)N[C@@H](Cc1ccccc1)C(=O)N[C@@H](CC(C)C)C(=O)O", "note": "[fMIFL, N-formyl-Met-Ile-Phe-Leu] (For-MIFL-OH)", "values": [{"measurement": "pEC50", "setting": "[1]", "result": 8.00}]}, {"compound": "CC[C@H](C)[C@H](NC(=O)[C@H](CCSC)NC=O)C(=O)N[C@H](C(=O)N[C@H](C(=O)N[C@@H](CC(C)C)C(=O)O)[C@@H](C)CC)C(C)C", "note": "[fMIVIL, N-formyl-Met-Ile-Val-Ile-Leu] (For-MIVIL-OH)", "values": [{"measurement": "pEC50", "setting": "[1]", "result": 8.00}]}, {"compound": "CCCCCCCCCCCCCC(=O)O[C@@H]1[C@@H](C)[C@@]2(O)[C@@H](C=C(CO)C[C@]3(O)C(=O)C(C)=C[C@@H]23)[C@@H]2C(C)(C)[C@]12OC(C)=O", "note": "[phorbol ester, phorbol myristate ester]", "values": [{"measurement": "superoxide production on phorbol ester stimulation, mfpr1-/- neutrophils", "setting": "[2]; 200 ng/ml phorbol myristate ester, KO compared with WT", "result": "responded similarly"}, {"measurement": "superoxide production on phorbol ester stimulation, WT neutrophils", "setting": "[3]; 200 ng/ml phorbol myristate ester, WT compared with KO", "result": "responded similarly"}]}, {"compound": "N-formyl-Met-Leu-Phe [fMLF]", "values": [{"measurement": "concentration inducing Ca2+ flux", "setting": "[1]; mFPR1-RBL", "result": "above 1 μM"}, {"measurement": "neutrophil migration at 100 nM", "setting": "[4]", "result": "did not stimulate significant neutrophil migration"}, {"measurement": "Ca2+ mobilization at 10 nM", "setting": "[5]; 10 nM, FLIPR dye", "result": "but not fMLF"}, {"measurement": "lowest concentration with evident Ca2+ mobilization", "setting": "[5]; not evident below 100 nM", "result": "≥ 100", "unit": "nM"}, {"measurement": "response of mFPR2 to fMLF", "setting": "[6]", "result": "responds even more weakly"}, {"measurement": "potency loss on mouse neutrophils vs human neutrophils", "setting": "[7]; less potent for mouse than for human neutrophils", "result": "100 -fold"}, {"measurement": "concentration required for mouse neutrophil activation", "setting": "[7]; mouse neutrophils, ref 17 (ref 17, 20)", "result": "requiring micromolar concentrations for cell activation; also recorded: requires micromolar concentrations; also recorded: micromolar concentration range"}, {"measurement": "ERK1/2 phosphorylation in mFPR2-RBL cells", "setting": "[8]", "result": "none of the peptides was able to induce detectable phosphorylation"}, {"measurement": "fMLF concentration required for degranulation and superoxide production", "setting": "[9]", "result": "5 to 10", "unit": "µM"}, {"measurement": "superoxide production, mfpr1-/- neutrophils", "setting": "[2]; mfpr1^-/-", "result": "very little superoxide was generated"}, {"measurement": "β-glucuronidase release, percent of cell-associated enzyme", "setting": "[10]; 10 μM (maximal concentration used), WT neutrophils", "result": 5, "unit": "%"}, {"measurement": "β-glucuronidase release relative to maximal release by fMIVIL and fMIFL", "setting": "[10]; 10 μM fMLF", "result": "about one-half"}, {"measurement": "lowest concentration with significant β-glucuronidase release", "setting": "[10]; WT neutrophils, not significant below 1 μM", "result": "≥ 1", "unit": "µM"}, {"measurement": "superoxide production at 5 μM relative to fMIVIL and fMIFL", "setting": "[11]; 5 μM", "result": "about one-half"}, {"measurement": "threshold concentration for superoxide generation", "setting": "[11]; isoluminol chemiluminescence, 37°C", "result": "above 1 μM"}, {"measurement": "agonist activity at human FPR1", "setting": "[12]", "result": "potent agonist"}, {"measurement": "ERK1/2 phosphorylation in mock-transfected RBL cells", "setting": "[13]", "result": "none of the peptides was able to induce detectable phosphorylation"}, {"measurement": "response of cow neutrophils", "setting": "[14]", "result": "do not respond"}, {"measurement": "ERK1/2 phosphorylation at 10 nM", "setting": "[15]; 10 nM", "result": "but not at 10 nM"}, {"measurement": "ERK1/2 phosphorylation at 1 μM", "setting": "[15]; 1 μM", "result": "could induce ERK1/2 phosphorylation"}, {"measurement": "superoxide production, WT neutrophils", "setting": "[3]; C57BL/6 WT", "result": "less potent"}, {"measurement": "responsiveness of mfpr1-deficient neutrophils to fMLF", "setting": "[16]", "result": "decreased responsiveness"}, {"measurement": "response of pig neutrophils", "setting": "[17]", "result": "do not respond"}, {"measurement": "ERK1/2 phosphorylation at 50 nM", "setting": "[18]", "result": "but not fMLF"}, {"measurement": "agonist concentration required for calcium mobilization", "setting": "[19]", "result": "≥ 100", "unit": "nM"}, {"measurement": "β-glucuronidase release at 100 nM, mfpr1-/- neutrophils", "setting": "[20]; 100 nM", "result": "none of the three peptides was able to induce β-glucuronidase release"}, {"measurement": "β-glucuronidase release above 1 μM, mfpr1-/- neutrophils", "setting": "[20]; peptide concentrations above 1 μM", "result": "only a small amount of enzyme was released"}, {"measurement": "response of cat neutrophils", "setting": "[21]", "result": "do not respond"}, {"measurement": "affinity/response at FPRL1", "setting": "[22]", "result": "low affinities; also recorded: low-affinity receptor for fMLF"}, {"measurement": "response of dog neutrophils", "setting": "[23]", "result": "do not respond"}, {"measurement": "ERK1/2 phosphorylation in human neutrophils", "setting": "[24]", "result": "rapid phosphorylation of the MAPKs ERK1/2"}, {"measurement": "concentration inducing bactericidal functions in human neutrophils", "setting": "[24]; human neutrophils", "result": "nanomolar concentrations"}]}, {"compound": "Superoxide dismutase", "values": [{"measurement": "effect on detection of superoxide", "setting": "[11]; SOD, 250 units, added 10 min before stimulation with 1 μM peptide", "result": "effectively inhibited the detection of superoxide"}]}]}
